The values that follow come from ChEMBL document CHEMBL1142593, “Physaloside A, an acylated sucrose ester from Physalis viscosa” (J Nat Prod, 2005).

The subject of one data set is Klebsiella pneumoniae. Put plainly: Antibacterial activity against Klebsiella pneumoniae after 18 hrs. The format is functional, organism-based. Summed up: (§1)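 Strains first grown on Mueller-Hinton agar, then in Mueller-Hinton broth with CaCl2/MgCl2 for 18 h at 37 °C. Serial dilutions were made (K. pneumoniae and P. aeruginosa […]) and equilibrated 30 min at 37 °C. Cultures were added to the samples, shaken 18 h at 37 °C and 60% humidity, and read at OD650. Controls were no inhibitor and 50 µg/mL streptomycin.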

The subject of another data set is Pseudomonas aeruginosa. The data set can be described thus: Antibacterial activity against Pseudomonas aeruginosa after 18 hrs. The format is functional, organism-based. The method, boiled down:
as §1

Another data set concerns Staphylococcus aureus. Put plainly: Antibacterial activity against Staphylococcus aureus after 18 hrs. The format is functional, organism-based. Summed up:
as §1

The subject of a further data set is Streptococcus pneumoniae. Put plainly: Antibacterial activity against Streptococcus pneumoniae after 18 hrs. Format: functional, organism-based. The method, boiled down:
as §1

The next data set has as its system THP-1. The data set can be described thus: Cytotoxicity against human THP1 cells after 72 hrs by WST1 assay. The format is cell-based. The conditions noted are these: THP-1, 72 h. Summed up: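 Cells were kept in RPMI 1640 with 10% FBS, 2 mM L-glutamine, penicillin/streptomycin and 10 µM 2-mercaptoethanol at 37 °C, 5% CO2, and seeded at 2.5 × 10^4 cells/well. Samples were tested at 250 µg/mL final for 72 h. WST-1 was added for a further 1–2 h, then A450 was read. Controls were 10 µM camptothecin and 0.1% DMSO.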
Background: Formazan colour is commonly taken as a measure of viable cells.

A short description of data set [1]: Selectivity ratio of IC50 for human THP1 cells to IC50 for Staphylococcus aureus. Format: ADME, cell-based, THP-1.
A short description of data set [2]: Selectivity ratio of IC50 for human THP1 cells to IC50 for Streptococcus pneumoniae. Format: ADME, cell-based, THP-1.
Data set [3] in a line: Selectivity ratio of IC50 for Klebsiella pneumoniae to IC50 for Staphylococcus aureus. The format is functional.
A short description of data set [4]: Selectivity ratio of IC50 for Pseudomonas aeruginosa to IC50 for Staphylococcus aureus. Format: functional.

Turning to `CCCCCCCCCCCC(=O)O[C@H]1[C@@H](O[C@@]2(CO)O[C@@H](CO)[C@H](O)[C@H]2O)O[C@H](CO)[C@@H](O)[C@@H]1OC(=O)C=C(C)C` [PHYSALOSIDE A], the IC50 (usually the midpoint of a concentration-inhibition curve) with Klebsiella pneumoniae is greater than 413 µM; in the data set with Pseudomonas aeruginosa, greater than 413 µM; with Staphylococcus aureus, 52 µM; in the data set on Streptococcus pneumoniae, 57 µM; in the data set with THP-1 it was greater than 800 µM. For the same compound, the selectivity ratio in data set [1] and in data set [2] was greater than 10 each time. For the same compound, the Ratio IC50 in [3] and in data set [4] was greater than 8 throughout.
